In brackets after ≈: the same amount, converted by molar mass.
What was measured:
Assay type in all cases: functional
Candida albicans [1] = test: Antimicrobial activity against Candida albicans SC5314 after 24 hrs by serial dilution method; conditions: SC5314, 24 h
Procedure, shortened: (§1)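 Broth serial dilution MIC in 96-well plates following NCCLS/CLSI methods. Compounds were dissolved in DMSO and serially diluted in growth medium, with incubation at 35 °C. […] C. parapsilosis 22019 served as the quality-control strain in each assay.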

Candida albicans [2] = test: Antimicrobial activity against Candida albicans Y0109 after 24 hrs by serial dilution method; conditions: Y0109, 24 h; procedure, shortened: as §1
Candida parapsilosis = test: Antimicrobial activity against Candida parapsilosis 22019 after 24 hrs by serial dilution method; conditions: Lodderomyces parapsilosis, 22019, 24 h; procedure, shortened: as §1
Cryptococcus neoformans = test: Antimicrobial activity against Cryptococcus neoformans 32609 after 72 hrs by serial dilution method; conditions: Cryptococcus neoformans, 32609, 72 h; procedure, shortened: as §1
Nakaseomyces glabratus = test: Antimicrobial activity against Candida glabrata 537 after 24 hrs by serial dilution method; conditions: Nakaseomyces glabratus, 537, 24 h; procedure, shortened: as §1
Aspergillus fumigatus = test: Antimicrobial activity against Aspergillus fumigatus 7544 after 48 hrs by serial dilution method; conditions: Aspergillus fumigatus, 7544, 48 h; procedure, shortened: as §1

Row | Structure (SMILES) | MIC (Candida albicans [1]) | MIC (Candida albicans [2]) | MIC (Candida parapsilosis) | MIC (Cryptococcus neoformans) | MIC (Nakaseomyces glabratus) | MIC (Aspergillus fumigatus)
1 | C[C@@H](N1CCc2sc(-c3cccc(Cl)c3)cc2C1)[C@](O)(Cn1cncn1)c1ccc(F)cc1F | 2 µg/mL (≈ 3.99 µM) | 2 µg/mL (≈ 3.99 µM) | 4 µg/mL (≈ 7.98 µM) | 4 µg/mL (≈ 7.98 µM) | 8 µg/mL (≈ 16 µM) | > 64 µg/mL
2 | C[C@@H](N1CCc2nc(-c3ccco3)sc2C1)[C@](O)(Cn1cncn1)c1ccc(F)cc1F | 0.25 µg/mL (≈ 0.546 µM) | 1 µg/mL (≈ 2.19 µM) | 1 µg/mL (≈ 2.19 µM) | 0.5 µg/mL (≈ 1.09 µM) | 0.5 µg/mL (≈ 1.09 µM) | 8 µg/mL (≈ 17.5 µM)
3 | C[C@@H](N1CCn2nnc(-c3ccc(C#N)nc3)c2C1)[C@](O)(Cn1cncn1)c1ccc(F)cc1F | 2 µg/mL (≈ 4.19 µM) | 4 µg/mL (≈ 8.38 µM) | 4 µg/mL (≈ 8.38 µM) | 16 µg/mL (≈ 33.5 µM) | 4 µg/mL (≈ 8.38 µM) | > 16 µg/mL
4 | C[C@@H](N1CCn2ncnc2C1)[C@](O)(Cn1cncn1)c1ccc(F)cc1F | 0.25 µg/mL (≈ 0.666 µM) | 0.25 µg/mL (≈ 0.666 µM) | 0.25 µg/mL (≈ 0.666 µM) | 0.5 µg/mL (≈ 1.33 µM) | 0.5 µg/mL (≈ 1.33 µM) | 16 µg/mL (≈ 42.6 µM)
5 | C[C@@H](N1CCn2cc(-c3cccc(C(F)(F)F)c3)nc2C1)[C@](O)(Cn1cncn1)c1ccc(F)cc1F | 0.125 µg/mL (≈ 0.241 µM) | 0.5 µg/mL (≈ 0.964 µM) | 0.125 µg/mL (≈ 0.241 µM) | 0.25 µg/mL (≈ 0.482 µM) | 0.25 µg/mL (≈ 0.482 µM) | 64 µg/mL (≈ 123 µM)
6 | CCOC(=O)c1cn2c(n1)CN([C@H](C)[C@](O)(Cn1cncn1)c1ccc(F)cc1F)CC2 | 0.5 µg/mL (≈ 1.12 µM) | 0.5 µg/mL (≈ 1.12 µM) | 0.5 µg/mL (≈ 1.12 µM) | 2 µg/mL (≈ 4.48 µM) | 1 µg/mL (≈ 2.24 µM) | > 64 µg/mL
7 | C[C@@H](N1CCc2nc(-c3ccsc3)sc2C1)[C@](O)(Cn1cncn1)c1ccc(F)cc1F | 0.25 µg/mL (≈ 0.528 µM) | 0.25 µg/mL (≈ 0.528 µM) | 0.25 µg/mL (≈ 0.528 µM) | 0.25 µg/mL (≈ 0.528 µM) | 0.25 µg/mL (≈ 0.528 µM) | 8 µg/mL (≈ 16.9 µM)
8 | C[C@@H](N1CCc2sc(-c3ccncc3)cc2C1)[C@](O)(Cn1cncn1)c1ccc(F)cc1F | 1 µg/mL (≈ 2.14 µM) | 2 µg/mL (≈ 4.28 µM) | 4 µg/mL (≈ 8.56 µM) | 4 µg/mL (≈ 8.56 µM) | 8 µg/mL (≈ 17.1 µM) | > 32 µg/mL
9 | C[C@@H](N1CCc2nc(-c3cccc(Cl)c3)sc2C1)[C@](O)(Cn1cncn1)c1ccc(F)cc1F | 4 µg/mL (≈ 7.97 µM) | 4 µg/mL (≈ 7.97 µM) | 2 µg/mL (≈ 3.98 µM) | 2 µg/mL (≈ 3.98 µM) | 4 µg/mL (≈ 7.97 µM) | 32 µg/mL (≈ 63.7 µM)
10 | C[C@@H](N1CCn2nnc(-c3cncnc3)c2C1)[C@](O)(Cn1cncn1)c1ccc(F)cc1F | 1 µg/mL (≈ 2.21 µM) | 2 µg/mL (≈ 4.41 µM) | 8 µg/mL (≈ 17.6 µM) | 8 µg/mL (≈ 17.6 µM) | 8 µg/mL (≈ 17.6 µM) | > 16 µg/mL
11 | Cc1ncc(-c2nc3c(s2)CN([C@H](C)[C@](O)(Cn2cncn2)c2ccc(F)cc2F)CC3)cn1 | 0.0625 µg/mL (≈ 0.129 µM) | 0.0625 µg/mL (≈ 0.129 µM) | 0.25 µg/mL (≈ 0.517 µM) | 0.25 µg/mL (≈ 0.517 µM) | 0.25 µg/mL (≈ 0.517 µM) | 16 µg/mL (≈ 33.1 µM)

More lines, now with the values ahead:

Row | MIC (Candida albicans [1]) | MIC (Candida albicans [2]) | MIC (Candida parapsilosis) | MIC (Cryptococcus neoformans) | MIC (Nakaseomyces glabratus) | MIC (Aspergillus fumigatus) | Structure (SMILES)
12 | 0.0625 µg/mL (≈ 0.138 µM) | 0.0625 µg/mL (≈ 0.138 µM) | 0.0312 µg/mL (≈ 0.0691 µM) | 0.125 µg/mL (≈ 0.276 µM) | 0.125 µg/mL (≈ 0.276 µM) | 16 µg/mL (≈ 35.4 µM) | C[C@@H](N1CCn2nc(-c3ccncc3)nc2C1)[C@](O)(Cn1cncn1)c1ccc(F)cc1F
13 | 0.0625 µg/mL (≈ 0.134 µM) | 0.125 µg/mL (≈ 0.267 µM) | 0.125 µg/mL (≈ 0.267 µM) | 0.125 µg/mL (≈ 0.267 µM) | 0.25 µg/mL (≈ 0.535 µM) | 32 µg/mL (≈ 68.5 µM) | Cc1ncc(-c2nc3n(n2)CCN([C@H](C)[C@](O)(Cn2cncn2)c2ccc(F)cc2F)C3)cn1
14 | 0.0625 µg/mL (≈ 0.129 µM) | 0.125 µg/mL (≈ 0.259 µM) | 0.25 µg/mL (≈ 0.517 µM) | 0.5 µg/mL (≈ 1.03 µM) | 0.25 µg/mL (≈ 0.517 µM) | 32 µg/mL (≈ 66.2 µM) | COc1ncc(-c2nc3n(n2)CCN([C@H](C)[C@](O)(Cn2cncn2)c2ccc(F)cc2F)C3)cn1
15 | 0.0625 µg/mL (≈ 0.134 µM) | 0.125 µg/mL (≈ 0.269 µM) | 0.25 µg/mL (≈ 0.537 µM) | 0.125 µg/mL (≈ 0.269 µM) | 0.125 µg/mL (≈ 0.269 µM) | 32 µg/mL (≈ 68.7 µM) | Cc1cccc(-c2nc3n(n2)CCN([C@H](C)[C@](O)(Cn2cncn2)c2ccc(F)cc2F)C3)c1
16 | 0.125 µg/mL (≈ 0.275 µM) | 0.125 µg/mL (≈ 0.275 µM) | 0.25 µg/mL (≈ 0.55 µM) | 0.25 µg/mL (≈ 0.55 µM) | 0.5 µg/mL (≈ 1.1 µM) | 16 µg/mL (≈ 35.2 µM) | C[C@@H](N1CCn2nc(Br)nc2C1)[C@](O)(Cn1cncn1)c1ccc(F)cc1F
17 | 0.125 µg/mL (≈ 0.273 µM) | 0.125 µg/mL (≈ 0.273 µM) | 0.125 µg/mL (≈ 0.273 µM) | 0.125 µg/mL (≈ 0.273 µM) | 0.25 µg/mL (≈ 0.546 µM) | 8 µg/mL (≈ 17.5 µM) | C[C@@H](N1CCn2nc(-c3cccs3)nc2C1)[C@](O)(Cn1cncn1)c1ccc(F)cc1F

From ChEMBL document CHEMBL3259614, “Design, synthesis, and structure-activity relationship studies of novel fused heterocycles-linked triazoles with good activity and water solubility” (J Med Chem, 2014)
